Source: PubChem
In the library only some 4.3% were active in any assay of this set; here they are far more common.
TAAR1 agonist: agonists of human TAAR1; Q96RJ0; CHO RD-HGA16 TAAR1, Fluo-8 calcium fluorescence; vehicle wells 0%, saturating PEA agonist 100%; activation, % at 3 µM; 360,000 compounds, 0.99% hits; AID 624467;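 active = activation above the mean activation of all test compounds in the run plus 3 SD, cut at about 38% in these data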
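System: CHO-derived RD-HGA16 cells with stable Gα16 and human TAAR1 / Times: 17-24 h plating, Fluo-8 75 min 37 °C, 30 min RT / Technique: calcium-sensitive Fluo-8 signal, excitation 470-495, emission 515-575 nm / Measure: % activation relative to PEA EC100 response / Benchmarks: DMSO and PEA EC100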
OX1R antag-1: blocks the human orexin 1 receptor; O43613; CHO/OX1R cells, Fluo-8 calcium fluorescence, orexin A; inhibition, % at 5 µM; 330,000 compounds, 0.43% hits;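 active = inhibition above its plate's threshold, mean inhibition of all tested compounds on the plate plus 3 SD, cut at about 37% in these data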;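 note: 0% = orexin A challenge wells and 100% = SB-334867-A antagonist wells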
TAAR1 antag: human TAAR1 antagonism | 360,000 compounds, 1.5% hits | CHO RD-HGA16 TAAR1, Fluo-8 calcium fluorescence, antagonist | inhibition, % at 3 µM | Q96RJ0;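 active = inhibition above a per-plate cutoff, the mean inhibition of test compounds on that plate plus 3 SD, cut at about 49% in these data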;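 note: 0% = DMSO plus EC80 beta-PEA response and 100% = DMSO alone without agonist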
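Assay system: CHO-derived RD-HGA16 cells stably expressing human TAAR1 plus Gα16. Timing: 140 s kinetic read after compound, 140 s after agonist. Technique: kinetic Fluo-8 calcium fluorescence measurement. Measure: % inhibition of agonist calcium response.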
GalR3 antag: human GalR3 antagonism | 360,000 compounds, 0.44% hits | inhibition, % at 3 µM | O60755 | HEK293 GalR3-CNG cAMP membrane potential fluorescence; galR3 body fused to GalR1 C-terminus;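 active = inhibition above the screen-wide average plus 3 SD, cut at about 13% in these data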;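 note: forskolin and galanin both at EC90 stimulate the cells; cAMP rise reported by CNG channel membrane potential dye signal; 0% = forskolin plus galanin with DMSO and 100% = forskolin alone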
Target sequence (O60755 1-299 limits assumed): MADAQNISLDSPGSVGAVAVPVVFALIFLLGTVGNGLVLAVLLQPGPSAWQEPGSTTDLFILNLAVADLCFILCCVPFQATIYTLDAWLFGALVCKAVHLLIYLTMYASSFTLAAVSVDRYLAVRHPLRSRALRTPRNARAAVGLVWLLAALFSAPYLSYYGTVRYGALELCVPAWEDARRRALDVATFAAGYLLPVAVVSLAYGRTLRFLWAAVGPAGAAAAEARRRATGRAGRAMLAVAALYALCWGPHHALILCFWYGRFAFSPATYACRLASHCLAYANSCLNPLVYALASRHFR
CHO parental Ca: signal in parental CHO cells, OX1R antagonist counter-screen; AID 463079; parental CHO-K1, ATP-induced calcium, Fluo-8 fluorescence; inhibition, % at 5.6 µM; 330,000 compounds, 0.63% hits;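 active = inhibition above that plate's mean sample inhibition plus 3 SD, cut at about 26% in these data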;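 note: 0% = ATP-challenged DMSO wells and 100% = DMSO wells without ATP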
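Material: parental CHO cells / Compound: single nominal dose of 5.6 µM per compound / Signal: Fluo-8 fluorescence / Replicates: singlicate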
OX1R antag-2: blocks the human orexin 1 receptor. 330,000 compounds, 1.8% hits. O43613. inhibition, % at 6.6 µM. OX1R-expressing cells, FRET antagonist read-out; in the data active = inhibition mostly above about 38%, no sharp cut-off; inactive = mostly below about 40%;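 note: 0% = agonist challenge alone and 100% = reference antagonist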
TAAR1 ag conf: confirmation of human TAAR1 agonists | shares compounds with TAAR1 agonist | CHO RD-HGA16 TAAR1, Fluo-8 calcium fluorescence; scaled: DMSO 0%, maximal phenethylamine 100% | activation, % at 3 µM | 2,400 compounds, 82% hits | AID 651783;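 active = activation above a cutoff set at the run's mean compound activation plus 3 SD, cut at about 39% in these data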
Ga16 nonsel ag: nonselective agonist in parental cells, TAAR1 agonist counter-screen; shares compounds with TAAR1 agonist; CHO-Ga16 parental, Fluo-8 calcium fluorescence; normalized to maximal ATP response, DMSO zero; activation, % at 3 µM; 2,400 compounds, 50% hits;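 active = activation above the run cutoff, the mean activation over all tested wells plus 3 SD, cut at about 12% in these data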;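 note: 0% = DMSO wells and 100% = maximal ATP response on the peak over basal ratio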
TAAR1 desensitize: human TAAR1 agonist that also desensitizes the receptor; shares compounds with TAAR1 agonist; CHO RD-HGA16 hTAAR1, Fluo-8 calcium, beta-PEA response inhibition; inhibition, % at 3 µM; 2,400 compounds, 46% hits; AID 651951;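 active = inhibition above the run cutoff, the mean inhibition of all test compounds plus 3 SD, cut at about 49% in these data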;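 note: beta-PEA stimulus applied at its EC80; loss of beta-PEA calcium signal after compound pretreatment read as receptor desensitization; 0% = DMSO with beta-PEA at EC80 and 100% = DMSO alone without agonist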
Ga16 nonsel ant: nonselective Ga16 antagonist in TAAR1 agonist counter-screen | shares compounds with TAAR1 agonist | CHO-Ga16 ATP-induced calcium, Fluo-8 fluorescence | 2,400 compounds, 39% hits | inhibition, % at 3 µM;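 active = inhibition above the plate's mean compound inhibition plus 3 SD, computed per plate, cut at about 22% in these data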;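 note: 0% = EC80 ATP with DMSO and 100% = DMSO wells without ATP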
An asterisk follows results filed as active; x = no result given.

SMILES | TAAR1 agonist | OX1R antag-1 | TAAR1 antag | GalR3 antag | CHO parental Ca | OX1R antag-2 | TAAR1 ag conf | Ga16 nonsel ag | TAAR1 desensitize | Ga16 nonsel ant
COc1ccc(NC(=O)COC(=O)C2CCC2)cc1Cl | 1 | -4 | -2 | -1 | 2 | 20 | x | x | x | x
COc1cc(NCCCNC(C)C)c2nccc(C)c2c1 | 0 | x | -7 | -2 | x | x | x | x | x | x
O=C(Cc1ccccc1)NNC(=O)C1CC=CCC1 (configuration not stated) | 0 | -2 | -4 | -10 | 0 | 7 | x | x | x | x
Oc1c(C(Nc2ccccn2)c2ccccn2)ccc2cccnc12 (configuration not stated) | 2 | -31 | 0 | -5 | -2 | 25 | x | x | x | x
COc1cc(C(=O)N(Cc2ccccc2)c2cccc(C)c2)ccc1OC(F)F | -2 | -9 | 1 | -4 | -15 | 23 | x | x | x | x
COc1ccc(C(OCC(O)CNCCc2ccccc2)c2ccc(OC)cc2)cc1 (configuration not stated) | 104* | x | 97* | -16 | x | x | 104* | 18* | 101* | 27*
Cc1ccc(CN2CCC(c3cc(-c4ccc(Cl)cc4)n[nH]3)CC2)cc1 | 67* | -25 | 33 | -8 | 6 | -2 | 85* | 21* | 75* | 31*
C=CCC1(CC=C)CCCN1C(=O)c1cc(COc2ccc(F)c(F)c2)on1 | 6 | -6 | 38 | -11 | 9 | 13 | x | x | x | x
O=C(Nc1ccccc1)c1cc(C2CCCN(C(=O)c3ccc4c(c3)CCO4)C2)on1 (configuration not stated) | 1 | x | -2 | -5 | x | x | x | x | x | x
Cc1cccc(CCNC(=O)c2cc(S(=O)(=O)N3CCCCC3)c[nH]2)c1 | 7 | -27 | -6 | -1 | -4 | 4 | x | x | x | x
O=c1oc2cc(O)ccc2cc1-c1nc2c(s1)CCc1ccccc1-2 | 59* | 50* | 47 | -2 | 50* | 17 | 176* | 164* | 84* | 84*
CCN(CC)CCCn1c2c(c(SCC(=O)Nc3ccc4c(c3)OCCO4)nc1=O)CCC2 | 0 | -6 | 5 | -1 | -9 | 7 | x | x | x | x
CCOC(=O)[C@]12CCCC=C1N(CCc1ccc(OC)c(OC)c1)C(=O)[C@H](CC(=O)NCC13CC4CC(CC(C4)C1)C3)C2 | -2 | x | 4 | -8 | x | x | x | x | x | x
COC(=O)C1=C(C)NC2=C(C(=O)CCC2)C1c1cccs1 (configuration not stated) | 4 | x | -18 | 2 | x | x | x | x | x | x
CC(=O)c1cccc(NC(=O)N2CCc3ccccc3C2)c1 | 56* | -25 | 19 | -4 | -15 | 3 | 62* | 5 | 24 | 18
O=C(CC1CCCC1)N[C@@H](Cc1cccnc1)C(=O)N1CCC[C@H]1C(=O)NCCc1ccccc1Cl | 70* | x | 78* | -6 | x | x | 87* | 13* | 90* | 5
CCOC(=O)c1cn(C2CC2)c2c(F)c(F)c(F)cc2c1=O | 49* | -21 | -20 | -3 | -2 | 9 | 0 | -1 | 3 | 2
Cn1c(=O)c(C(=O)COc2ccc(C#N)cc2)c(N)n(Cc2ccccc2)c1=O | 119* | 9 | 50* | -2 | 13 | 10 | 100* | 52* | 49* | 27*
CC1(C)CC(=O)C=C(c2ccc(COC(=O)c3ccccc3)cc2)C1=O | 6 | x | 35 | -4 | x | x | x | x | x | x
CCOC(=O)c1ccc(NC(=S)N2CCSC2c2ccc(Br)cc2)cc1 (configuration not stated) | 138* | 55* | 103* | -12 | 46* | 4 | 130* | 93* | 102* | 85*
COc1ccc(-c2cc(C3CCN(Cc4ccc([N+](=O)[O-])cc4)CC3)[nH]n2)cc1 | 48* | -17 | -6 | 0 | -28 | 2 | 40* | 18* | 3 | 15
